The source of these data is ChEMBL document CHEMBL4219260, “Investigation of chemical reactivity of 2-alkoxy-1,4-naphthoquinones and their anticancer activity” (Bioorg Med Chem Lett, 2018).

Where only a bound is given, the exact number is not on record here.

Common to all, as to type: functional, cell-based
Test [1] concerns T47D. The test can be described thus: Antiproliferative activity against human T47D cells after 72 hrs by CellTiter-Glo assay. The essentials:
(§1)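 Cells from ATCC, checked mycoplasma-free by PCR, grown in RPMI with 10% FBS, 1% penicillin/streptomycin and 2 mM L-glutamine. Seeded and incubated 24 h, then exposed to 0.3, 1, 3 and 10 μM for 72 h. Viability was read by CellTiter-Glo relative to 0.1% DMSO vehicle. IC50 came from standard curve analysis, with doxorubicin as positive control. Three independent experiments, each in triplicate.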

The subject of test [2] is COLO 205. The test can be described thus: Antiproliferative activity against human COLO205 cells after 72 hrs by CellTiter-Glo assay. The settings on record: COLO 205, 72 h. The essentials: as §1
On the technique in general: ATP-based viability assays read luminescence as a measure of living cells.

For test [3], the system named is K562. The test can be described thus: Antiproliferative activity against human K562 cells after 72 hrs by CellTiter-Glo assay. The settings on record: K562, 72 h. A digest of the protocol: as §1

The term IC50 denotes the concentration that gives 50% inhibition. Lower therefore signals higher potency. For the compound `COC1=CC(=O)c2cccc(O)c2C1=O`, the IC50 in test [1], in test [2] and in test [3] was above 10000 nM throughout.

Regarding `O=C1C=C(O)C(=O)c2c(O)cccc21`, the IC50 in test [1], in test [2] and in test [3] was above 10000 nM each time.

Turning to `O=C(O)COC1=CC(=O)c2c(O)cccc2C1=O`, the 50% inhibitory concentration (IC50) in test [1], in test [2] and in test [3] was above 10000 nM in each case.

As to `CN(C)C(=O)COC1=CC(=O)c2c(O)cccc2C1=O`, the IC50 stood at 1000 nM in test [1], 1700 nM in test [2] and 1200 nM in test [3].

As to `COC1=CC(=O)c2c(O)cccc2C1=O`, the values for the IC50 in test [1], in test [2] and in test [3] were 2000 nM, 2300 nM and 1400 nM, respectively.

Turning to `NC(=O)COC1=CC(=O)c2c(O)cccc2C1=O`, the results for the IC50 in test [1], in test [2] and in test [3] were 1700 nM, 700 nM and 900 nM, respectively.

`COC1=CC(=O)c2c(OC)cccc2C1=O`: the IC50 in test [1], in test [2] and in test [3] was above 10000 nM in each case.

As to `O=C1C(O)=CC(=O)c2c(O)cccc21`, the IC50 in test [1], in test [2] and in test [3] was above 10000 nM in each case.

Regarding `COC(=O)COC1=CC(=O)c2ccccc2C1=O`, the IC50 in test [1], in test [2] and in test [3] was above 10000 nM each time.

For `COC(=O)COC1=CC(=O)c2c(O)cccc2C1=O`, the values for the IC50 in test [1], in test [2] and in test [3] were 2200 nM, 1900 nM and 1300 nM, respectively.
